Measured values reported in ChEMBL document CHEMBL3351603, “Design of a hydrogen peroxide-activatable agent that specifically targets cancer cells” (Bioorg Med Chem, 2014).

Key:
[1] = Selectivity ratio of IC50 for human primary CD34+ blood stem cells to IC50 for human MA9.3 cells; conditions: primary CD34+ blood stem cells versus MA9.3 cells, read-out: Ratio IC50
[2] = Cytotoxicity against human MA9.3 cells after 48 hrs by MTT assay; type: functional, cell-based
Procedure, shortened: (§1)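 Cells seeded at 4 × 10^4/well and held overnight at 37°C. Exposed 48 h to freshly dissolved compound. Cells were then pelleted, the medium replaced with fresh medium holding MTT (5 mg/mL stock), and incubated 4 h. Formazan dissolved in DMSO and read at 575 nm. IC50 from a four-parameter sigmoid fit. Triplicates, assay run twice. MA9.3RAS (MLL-AF9 + NrasG12D-transformed CD34+ cells) grown in IMDM with 20% bovine calf serum. Cord-blood CD34+ cells grown in the same medium plus SCF, IL-3, IL-6, Flt-3L and TPO.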

[3] = Decrease in KEAP1 protein expression in human MA9.3 cells at 20 uM after 24 hrs relative to control
[4] = Decrease in ROS level in human MA9.3 cells assessed as fluorescence intensity at 20 uM DCF fluorescence assay (reference value: 1.06 +/- 0.13 no_unit); type: functional
[5] = species: Homo sapiens; test: Decrease in ROS level in human MA9.3 cells at 20 uM DCF fluorescence assay; type: functional, cell-based; conditions: TDE = time-dependent effect
Procedure, shortened: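 Actively growing MA9.3RAS cells suspended in 1× HBSS at 4×10^5 cells/ml. DCF-DA added to 10 μM final, with HBSS alone as blank. Compound added in HBSS to 20 μM final. Plate held at 37°C and fluorescence (ex 485/em 535 nm) read every 15 min for 1 h, with light exposure limited. Mean ± SD of six replicates, unpaired t-test.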

[6] = Cytotoxicity against human CD34-positive blood stem/progenitor cells after 48 hrs by MTT assay; type: cell-based; procedure, shortened: as §1

| Structure (SMILES) | selectivity ratio [1] | IC50 [2] | other results |
| --- | --- | --- | --- |
| CN(CC(=O)Nc1cc(O)ccc1O)C1CCCCC1 | 3.8 | 9 µM |  |
| NC1=CC(=O)C=CC1=O |  | 16 µM |  |
| CCCN(C)CC(=O)Nc1cc(O)ccc1O |  | 18 µM |  |
| C=C1C(=O)O[C@@H]2[C@H]3O[C@]3(C)CC/C=C(\C)CC[C@@H]12 | 2.1 | 3 µM |  |
| O=C(CNc1ccccc1)Nc1cc(O)ccc1O |  | 13 µM |  |
| CN(CC(=O)Nc1cc(O)ccc1O)c1ccccc1 | 2 | 6 µM |  |
| CN(CC(=O)NC1=CC(=O)C=CC1=O)c1ccccc1 |  | 21 µM |  |
| O=C(CSc1ccccc1)Nc1cc(O)ccc1O |  | 5 µM |  |
| O=C(COc1ccccc1)Nc1cc(O)ccc1O |  | 3 µM |  |
| CC(=O)Nc1cc(O)ccc1O |  | 35 µM |  |
| O=C(CNC1CCCCC1)Nc1cc(O)ccc1O | 11.5 | 2 µM | Ratio [3]: 0.65; Flu intensity [4]: 4.31; Activity [5]: tde; Activity [6]: Non-toxic |
| COc1cc(/C=C/C(=O)N2CCC=CC2=O)cc(OC)c1OC [PIPLARTINE] | 3.7 | 2 µM |  |
| CN(CC(=O)Nc1cccc(O)c1)c1ccccc1 |  | > 100 µM |  |
| CN(CC(=O)Nc1ccccc1O)c1ccccc1 |  | > 100 µM |  |
| O=C(CO)Nc1cc(O)ccc1O |  | 12 µM |  |
| COc1ccc(OC)c(NC(=O)CN(C)c2ccccc2)c1 |  | > 100 µM |  |
